Each structure is given as a SMILES string.

This is an account of results in paper PMC7564327 (Acta Pharmaceutica Sinica. B, 2020).

For one series, the target named is T1, hOAT1 (Homo sapiens, UniProt Q4U2R8).
T1 sequence (Q4U2R8 1-563): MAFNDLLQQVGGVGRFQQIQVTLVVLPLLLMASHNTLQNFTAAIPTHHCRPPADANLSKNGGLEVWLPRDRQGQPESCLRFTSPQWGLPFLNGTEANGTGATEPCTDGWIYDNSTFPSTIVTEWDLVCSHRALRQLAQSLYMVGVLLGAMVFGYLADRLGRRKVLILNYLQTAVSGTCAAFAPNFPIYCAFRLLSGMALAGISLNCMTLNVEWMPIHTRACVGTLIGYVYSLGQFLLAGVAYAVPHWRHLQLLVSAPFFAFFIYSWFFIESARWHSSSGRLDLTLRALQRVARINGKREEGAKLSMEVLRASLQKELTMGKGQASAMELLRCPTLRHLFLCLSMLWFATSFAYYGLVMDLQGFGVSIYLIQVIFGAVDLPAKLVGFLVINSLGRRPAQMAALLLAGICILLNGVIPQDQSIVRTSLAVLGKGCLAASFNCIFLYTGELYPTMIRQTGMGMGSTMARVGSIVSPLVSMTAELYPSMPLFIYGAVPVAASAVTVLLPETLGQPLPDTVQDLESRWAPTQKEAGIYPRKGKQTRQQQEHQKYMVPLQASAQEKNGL
Kind of series: Cellular uptake in MDCK-hOAT1 vs Mock cells. It is filed as in vitro ADME. The conditions noted are these: 100 μmol/L, substrate if >2-fold of wild type. The method in brief:
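Transfected cells and matching Mock cells were seeded at 2 × 10⁵ cells/mL and grown 2 days. After a DPBS (pH 7.4) wash and 10 min preincubation at 37 °C, cells took up 100 μmol/L test compound for 2–5 min at 37 °C. Uptake was stopped with three ice-cold DPBS washes, followed by methanol extraction and HPLC–MS. Values were normalised to BCA protein and compared with Mock.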

In another series the target is T2, hOATP1B1 (Homo sapiens, UniProt Q9Y6L6).
T2 sequence (Q9Y6L6 1-691): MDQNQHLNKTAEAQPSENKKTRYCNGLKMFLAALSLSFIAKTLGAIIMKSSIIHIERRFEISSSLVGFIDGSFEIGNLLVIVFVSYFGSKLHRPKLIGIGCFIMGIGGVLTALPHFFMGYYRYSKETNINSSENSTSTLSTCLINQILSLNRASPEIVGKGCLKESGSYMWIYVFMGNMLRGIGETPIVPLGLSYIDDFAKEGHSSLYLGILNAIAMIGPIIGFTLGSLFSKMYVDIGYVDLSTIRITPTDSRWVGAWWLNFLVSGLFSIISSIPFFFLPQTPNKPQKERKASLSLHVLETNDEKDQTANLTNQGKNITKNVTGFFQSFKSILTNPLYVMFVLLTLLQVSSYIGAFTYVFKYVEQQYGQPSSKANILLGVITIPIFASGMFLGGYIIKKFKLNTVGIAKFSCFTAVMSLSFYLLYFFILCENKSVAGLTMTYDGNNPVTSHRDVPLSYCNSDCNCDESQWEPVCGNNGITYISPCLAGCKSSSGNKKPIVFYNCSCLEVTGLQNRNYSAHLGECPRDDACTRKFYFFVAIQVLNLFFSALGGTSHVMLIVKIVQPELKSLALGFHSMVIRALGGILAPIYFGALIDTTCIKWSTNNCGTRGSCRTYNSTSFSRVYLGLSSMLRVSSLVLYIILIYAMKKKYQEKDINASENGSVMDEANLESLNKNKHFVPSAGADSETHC
The experiment in a line: Cellular uptake and kinetics in HEK293-hOATP1B1 vs Mock cells. The conditions noted are these: 100 μmol/L. In kind it is in vitro ADME.

A further series has as its target T3, hOATP2B1 (Homo sapiens, UniProt O94956).
T3 sequence (O94956 1-709): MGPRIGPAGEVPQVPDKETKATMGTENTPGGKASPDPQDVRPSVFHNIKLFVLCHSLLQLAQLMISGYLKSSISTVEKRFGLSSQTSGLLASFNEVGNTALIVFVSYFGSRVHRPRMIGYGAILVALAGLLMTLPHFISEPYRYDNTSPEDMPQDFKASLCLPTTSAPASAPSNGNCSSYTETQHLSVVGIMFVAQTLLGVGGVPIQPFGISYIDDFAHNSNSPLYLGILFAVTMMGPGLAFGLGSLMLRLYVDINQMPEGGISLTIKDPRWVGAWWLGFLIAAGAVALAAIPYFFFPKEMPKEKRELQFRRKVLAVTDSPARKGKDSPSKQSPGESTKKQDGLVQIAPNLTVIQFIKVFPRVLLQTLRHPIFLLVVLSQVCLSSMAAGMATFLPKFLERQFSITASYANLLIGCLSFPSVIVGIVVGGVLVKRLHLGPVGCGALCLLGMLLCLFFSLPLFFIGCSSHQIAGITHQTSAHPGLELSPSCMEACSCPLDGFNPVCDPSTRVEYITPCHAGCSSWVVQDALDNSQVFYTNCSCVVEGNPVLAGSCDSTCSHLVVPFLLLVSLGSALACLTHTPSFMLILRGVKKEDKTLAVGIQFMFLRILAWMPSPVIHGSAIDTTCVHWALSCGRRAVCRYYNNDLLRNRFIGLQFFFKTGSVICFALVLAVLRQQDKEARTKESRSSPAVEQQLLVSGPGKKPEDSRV
Kind of series: Inhibition of 3H-ES uptake in HEK293-hOATP2B1 cells. It is filed as in vitro ADME. The conditions noted are these: 100 μmol/L IPT, ISP; substrate 3H-ES. Put shortly: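 Test compounds were made as DMSO stocks (20 mmol/L, or 10 mg/mL for extract) and diluted in PBS to a final DMSO below 0.5%. Cells were exposed at 37 °C to probe plus or minus test compound. The probe was 5 μmol/L ¹⁴C-PAH for 5 min (hOAT1) or 50 nmol/L ³H-estrone sulfate for 2 min (hOAT3, hOATP2B1). Screens used 100 μmol/L (extract 100 mg/L); IC50 came from varied concentrations. Cells were then given three cold DPBS washes, lysed in 0.1 mol/L NaOH and read by scintillation counting. Data are mean ± SD, n = 3.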

In another series the test system is mice liver slices. Kind of series: In vitro uptake of TDE in mice liver slices. In kind it is in vitro ADME, Kunming mice. As to conditions: mice liver slices, TDE 10 μmol/L. The method in brief: (§1)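 Kunming mice (20–25 g, fasted 12 h) were anaesthetised with urethane, and kidney or liver was decapsulated into ice-cold oxygenated buffer at pH 7.5. Slices of about 30 mg were preincubated 5 min under carbogen at 4 or 37 °C. They were then incubated with 10 μmol/L test compound for 5, 10 or 30 min, with or without reference OAT1/OAT3 or OATP inhibitors or co-ingredients. Slices were then washed, blotted, weighed and homogenised, then extracted with methanol and an internal standard for HPLC–MS.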

A further series relates to mice kidney slices. Kind of series: In vitro uptake of TDE in mice kidney slices. In kind it is in vitro ADME, Kunming mice. The conditions noted are these: TDE 10 μmol/L. The method in brief: as §1
The test system of a further series is mOatp1a1. The experiment in a line: qRT-PCR of mOatp1a1 mRNA in liver of treated mice. It is filed as in vivo. The conditions noted are these: mice given 20 mg/kg TDE with 20 mg/kg IPT, ISP or 200 mg/kg AD extract, 4 h. On the technique in general: In qPCR the cycle at which signal appears reflects the starting amount.
The test system of the next series is mOatp1a4. The experiment in a line: qRT-PCR of mOatp1a4 mRNA in liver of treated mice. It is filed as in vivo. As to conditions: mice given 20 mg/kg TDE with 20 mg/kg IPT, ISP or 200 mg/kg AD extract, 4 h.

In the case of `CC(C)=CCOc1c2occc2cc2ccc(=O)oc12` [IPT, imperatorin], the “accumulation in MDCK-hOAT1, fold higher than in MDCK-Mock” value at hOAT1 is ~4.92 fold. For the same molecule, the “accumulation in hOATP1B1-overexpressed cell lines compared to wild type” value on hOATP1B1 is on record as “could largely accumulate”. The “inhibition to hOATP2B1” value at hOATP2B1 is listed as “weak or no inhibition”. The “effect on the uptake of TDE in liver slices” value in the series with mice liver slices is reported as “significant inhibition”. The “effect on the uptake of TDE in kidney slices” value in the series on mice kidney slices is listed as “significant inhibition”. Further, the “mRNA level of mOatp1a1 decreased to, compared to TDE alone” value with mOatp1a1 came out at 22%. In addition, in the series with mOatp1a4, the “mRNA level of mOatp1a4 decreased to, compared to TDE alone” value was determined as 36%.

`CC(C)=CCOc1c2ccoc2cc2oc(=O)ccc12` [ISP, isoimperatorin]: at hOAT1, the “accumulation in MDCK-hOAT1, fold higher than in MDCK-Mock” value was ~3.40 fold. Also, on hOATP1B1, the “accumulation in hOATP1B1-overexpressed cell lines compared to wild type” value is “could largely accumulate”. Moreover, at hOATP2B1, the “inhibition to hOATP2B1” value is given as “weak or no inhibition”. For the same molecule, the “effect on the uptake of TDE in liver slices” value with mice liver slices was “significant inhibition”. Also, in the series with mice kidney slices, the “effect on the uptake of TDE in kidney slices” value is on record as “significant inhibition”. In the series on mOatp1a1, the “mRNA level of mOatp1a1 decreased to, compared to TDE alone” value is reported as 37%. In addition, the “mRNA level of mOatp1a4 decreased to, compared to TDE alone” value in the series with mOatp1a4 is 61%.
